Calls of active or inactive are those of the source. The rule behind the calls is not given here.
target: T1, Heat shock protein HSP90 (Homo sapiens, UniProt P07900+P08238); assay: Inhibition of Hsp90 in human SKBR3 cells assessed as Her2 degradation after 24 hrs by Western blot; type: cell-based; conditions: sk-br-3

Question: `COc1ccc(O)c(O)c1-c1cc(NS(=O)(=O)c2cc(Cl)ccc2Cl)ccc1N` was tested. Which IC50 did it give?
Answer: 20 µM

tested on: SK-BR-3; assay: cells; conditions: Homo sapiens, SK-BR-3, 72 h

Question: With `O=S(=O)(Nc1ccc(O)c(-c2c(O)ccc3ccccc23)c1)c1ccc(O)cc1O` as the molecule, how does the IC50 read?
Answer: > 50 µM

Question: How did the IC50 turn out when `COc1ccc(O)c(O)c1-c1cc(NS(=O)(=O)c2cc(Cl)ccc2Cl)ccc1N` was run?
Answer: 6 µM

Question: `O=S(=O)(Nc1ccc(O)c(-c2c(O)ccc3ccccc23)c1)c1cc(Cl)ccc1Cl` was tested. Which IC50 did it give?
Answer: 6 µM

Question: With `O=S(=O)(Nc1ccc(O)c(-c2c(O)ccc3c2OCO3)c1)c1cc(Cl)ccc1Cl` as the molecule, how does the IC50 read?
Answer: 4.4 µM

target: T1, Heat shock protein HSP90; assay: Inhibition of Hsp90 in human SKBR3 cells assessed as interaction with Cy3b-conjugated geldanamycin by FP assay; type: cell-based; conditions: sk-br-3

Question: With `O=S(=O)(Nc1ccc(O)c(-c2c(O)ccc3ccccc23)c1)c1ccc(O)cc1O` as the molecule, how does the IC50 read?
Answer: 1.8 µM

Question: For `O=S(=O)(Nc1ccc(O)c(-c2ccccc2O)c1)c1cc(Cl)ccc1Cl`, which IC50 is on record?
Answer: 19.4 µM

Question: How did the IC50 turn out when `O=S(=O)(Nc1cccc(-c2c(O)ccc3c2OCO3)c1)c1ccc(F)cc1` was run?
Answer: 19.6 µM

Question: With `O=S(=O)(Nc1cccc(-c2c(O)ccc3c2OCO3)c1)c1cc(Cl)ccc1Cl` as the molecule, how does the IC50 read?
Answer: 14.5 µM

Question: For `Nc1ccc(NS(=O)(=O)c2ccc(O)cc2O)cc1-c1c(O)ccc2ccccc12`, which IC50 is on record?
Answer: 9.5 µM

Question: With `O=[N+]([O-])c1cc(S(=O)(=O)Nc2ccc(F)c(-c3c(O)ccc4c3OCO4)c2)ccc1Cl` as the molecule, how does the IC50 read?
Answer: 26 µM

Question: For `N#Cc1ccccc1S(=O)(=O)Nc1ccc(O)c(-c2c(O)ccc3ccccc23)c1`, which IC50 is on record?
Answer: 4.5 µM

Question: How did the IC50 turn out when `COc1ccc(O)c(O)c1-c1cc(NS(=O)(=O)c2cc(Cl)ccc2Cl)ccc1N` was run?
Answer: 0.55 µM

Question: Which IC50 does the source give for `COc1ccc(S(=O)(=O)Nc2ccc(O)c(-c3c(O)ccc4ccccc34)c2)c(OC)c1` here?
Answer: 2.5 µM

Question: For `N#Cc1cc(S(=O)(=O)Nc2ccc(F)c(-c3c(O)ccc4c3OCO4)c2)ccc1F`, which IC50 is on record?
Answer: 27 µM

Question: How did the IC50 turn out when `O=S(=O)(Nc1ccc(O)c(-c2c(O)ccc3c2OCO3)c1)c1cc(Cl)ccc1Cl` was run?
Answer: 1.7 µM

Question: `COc1cc(O)ccc1S(=O)(=O)Nc1ccc(O)c(-c2c(O)ccc3ccccc23)c1` was tested. Which IC50 did it give?
Answer: 1.3 µM

Question: With `Cc1ccc(S(=O)(=O)Nc2ccc(F)c(-c3c(O)ccc4c3OCO4)c2)cc1` as the molecule, how does the IC50 read?
Answer: 28 µM

Question: For `COc1ccc(S(=O)(=O)Nc2ccc(N)c(-c3c(O)ccc4ccccc34)c2)c(OC)c1`, which IC50 is on record?
Answer: 25 µM

Question: With `Cc1ccc(S(=O)(=O)Nc2cccc(-c3c(O)ccc4c3OCO4)c2)cc1` as the molecule, how does the IC50 read?
Answer: 31.3 µM

Question: For `Nc1ccc(NS(=O)(=O)c2cc(Cl)ccc2Cl)cc1-c1c(O)ccc2ccccc12`, which IC50 is on record?
Answer: 9.4 µM

Question: How did the IC50 turn out when `O=S(=O)(Nc1ccc(O)c(-c2c(O)ccc3ccccc23)c1)c1ccccc1` was run?
Answer: 4.5 µM

target: T1, Heat shock protein HSP90; assay: Inhibition of Hsp90 in human SKBR3 cells assessed as interaction with Cy3b-conjugated geldanamycin upto 50 uM by FP assay; type: cell-based; conditions: SK-BR-3
Summary of the method: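 Fluorescence polarization binding assay measuring displacement of fluorescently labeled geldanamycin from the Hsp90 ATP-binding site. Compounds were tested up to a maximum of 50 µM.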

Question: With `O=C(O)c1ccc(S(=O)(=O)Nc2ccccc2-c2c(O)ccc3c2OCO3)cc1` as the molecule, how does the Activity read?
Answer: inactive

Question: How did the Activity turn out when `Cc1ccc(S(=O)(=O)Nc2ccc(O)c(-c3ccccc3O)c2)cc1` was run?
Answer: inactive

Question: Which Activity does the source give for `Nc1cccc(S(=O)(=O)Nc2ccc(F)c(-c3c(O)ccc4c3OCO4)c2)c1` here?
Answer: inactive

Question: `COc1ccc(S(=O)(=O)Nc2ccc(N)c(-c3c(OC)ccc4c3OCO4)c2)cc1OC` was tested. Which Activity did it give?
Answer: inactive

Question: `N#Cc1cc(S(=O)(=O)Nc2cccc(-c3c(O)ccc4c3OCO4)c2)ccc1F` was tested. Which Activity did it give?
Answer: inactive

Question: How did the Activity turn out when `Nc1cccc(S(=O)(=O)Nc2ccc(O)c(-c3ccccc3O)c2)c1` was run?
Answer: inactive

Question: For `COc1ccc2c(c1-c1cc(NS(=O)(=O)c3cccc([N+](=O)[O-])c3)ccc1N)OCO2`, which Activity is on record?
Answer: inactive

Question: How did the Activity turn out when `COc1ccc(S(=O)(=O)Nc2ccc(O)c(-c3ccccc3O)c2)cc1OC` was run?
Answer: inactive

Question: `Nc1ccccc1S(=O)(=O)Nc1ccc(F)c(-c2c(O)ccc3c2OCO3)c1` was tested. Which Activity did it give?
Answer: inactive

Question: With `COc1ccc2c(c1-c1cc(NS(=O)(=O)c3cccc(N)c3)ccc1N)OCO2` as the molecule, how does the Activity read?
Answer: inactive

Question: For `O=[N+]([O-])c1cccc(S(=O)(=O)Nc2ccc(O)c(-c3ccccc3O)c2)c1`, which Activity is on record?
Answer: inactive

Question: With `COc1ccc2c(c1-c1cc(NS(=O)(=O)c3ccccc3N)ccc1N)OCO2` as the molecule, how does the Activity read?
Answer: inactive

Question: Which Activity does the source give for `COc1ccc2c(c1-c1cc(NS(=O)(=O)c3cc(Cl)ccc3Cl)ccc1N)OCO2` here?
Answer: inactive

Question: Which Activity does the source give for `Cc1ccc(S(=O)(=O)Nc2ccc(N)c(-c3ccccc3O)c2)cc1` here?
Answer: inactive

Question: With `COc1ccc(S(=O)(=O)Nc2ccc(N)c(-c3ccccc3O)c2)cc1OC` as the molecule, how does the Activity read?
Answer: inactive

Question: For `O=[N+]([O-])c1ccccc1S(=O)(=O)Nc1ccc(F)c(-c2c(O)ccc3c2OCO3)c1`, which Activity is on record?
Answer: inactive

Question: `Nc1ccc(NS(=O)(=O)c2ccccc2)cc1-c1c(O)ccc2ccccc12` was tested. Which Activity did it give?
Answer: inactive

Question: With `Nc1ccccc1S(=O)(=O)Nc1ccc(O)c(-c2ccccc2O)c1` as the molecule, how does the Activity read?
Answer: inactive

Question: Which Activity does the source give for `COc1ccc2c(c1-c1cc(NS(=O)(=O)c3ccccc3[N+](=O)[O-])ccc1N)OCO2` here?
Answer: inactive

Question: How did the Activity turn out when `O=[N+]([O-])c1cccc(S(=O)(=O)Nc2ccc(F)c(-c3c(O)ccc4c3OCO4)c2)c1` was run?
Answer: inactive

Question: With `O=S(=O)(Nc1ccc(F)c(-c2c(O)ccc3c2OCO3)c1)c1ccc(F)cc1` as the molecule, how does the Activity read?
Answer: inactive

Question: Which Activity does the source give for `O=[N+]([O-])c1ccccc1S(=O)(=O)Nc1ccc(O)c(-c2ccccc2O)c1` here?
Answer: inactive

Question: For `O=C(O)c1cccc(S(=O)(=O)Nc2ccc(F)c(-c3c(O)ccc4c3OCO4)c2)c1`, which Activity is on record?
Answer: inactive

Question: For `Nc1ccc(NS(=O)(=O)c2cc(Cl)ccc2Cl)cc1-c1ccccc1O`, which Activity is on record?
Answer: inactive

Question: Which Activity does the source give for `COc1ccc2c(c1-c1cc(NS(=O)(=O)c3ccc(C)cc3)ccc1N)OCO2` here?
Answer: inactive

Question: For `O=S(=O)(Nc1ccccc1-c1c(O)ccc2c1OCO2)c1cc(Cl)ccc1Cl`, which Activity is on record?
Answer: inactive

Question: How did the Activity turn out when `N#Cc1cc(S(=O)(=O)Nc2ccccc2-c2c(O)ccc3c2OCO3)ccc1F` was run?
Answer: inactive

Reference: ChEMBL document CHEMBL1144185, “Synthesis and SAR study of N-(4-hydroxy-3-(2-hydroxynaphthalene-1-yl)phenyl)-arylsulfonamides: heat shock protein 90 (Hsp90) inhibitors with submicromolar activity in an in vitro assay” (Bioorg Med Chem Lett, 2008)
